{"source": "ChEMBL document CHEMBL1649530", "about": "“Pharmacokinetics and pharmacodynamics of a novel triazole, isavuconazole: mathematical modeling, importance of tissue concentrations, and impact of immune status on antifungal effect” (Antimicrob Agents Chemother, 2009)", "key": {"[1]": {"experiment": "Ratio of AUC to MIC in mouse infected with Candida albicans FA/6862 at 6.74 mg/kg, sc BID", "type": "functional", "conditions": "route subcutaneous"}, "[2]": {"experiment": "Ratio of AUC to MIC in mouse infected with Candida albicans FA/6862 at 3.27 mg/kg, sc administered as single dose", "type": "functional", "conditions": "route subcutaneous"}, "[3]": {"experiment": "Ratio of AUC to MIC in mouse infected with Candida albicans FA/6862 at 5.35 mg/kg, sc administered as single dose", "type": "functional", "conditions": "route subcutaneous"}, "[4]": {"experiment": "Ratio of AUC to MIC in mouse infected with Candida albicans FA/6862 at 4.06 mg/kg, sc BID", "type": "functional", "conditions": "route subcutaneous"}, "[5]": {"experiment": "Ratio of AUC to MIC in mouse infected with Candida albicans FA/6862 at 2.67 mg/kg, sc BID", "type": "functional", "conditions": "route subcutaneous"}, "[6]": {"experiment": "Ratio of AUC to MIC in mouse infected with Candida albicans FA/6862 at 8.12 mg/kg, sc administered as single dose", "type": "functional", "conditions": "route subcutaneous"}, "[7]": {"experiment": "Ratio of AUC to MIC in mouse infected with Candida albicans FA/6862 at 13.48 mg/kg, sc administered as single dose", "type": "functional", "conditions": "route subcutaneous"}, "[8]": {"experiment": "Terminal half life in mouse at 1.6 to 13 mg/kg, sc", "type": "ADME, organism-based", "design": "dose 1.6-13 mg/kg, route subcutaneous", "conditions": "in vivo, read-out: beta t1/2 (converted)", "method_in_brief": "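Infected, cyclophosphamide-neutropenic mice given single sc doses. Plasma collected by cardiac puncture at 0.5–24 h, three mice per time point. Plasma stabilized with citric acid and assayed by LC-MS/MS. Half-life derived from a population PK model co-fitting plasma, kidney and fungal burden data.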"}, "Candida albicans [9]": {"test_system": "Candida albicans", "experiment": "Antifungal activity against Candida albicans FA/6862 assessed as postantifungal effect at 5 to 100 times MIC by CLSI M27-A2 method", "type": "functional", "method_in_brief": "(§1)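 Log-phase organism washed in PBS, resuspended at 1 × 10^6 CFU/ml in warmed RPMI 1640 + 2% glucose, pre-incubated 30 min at 37°C. Drug added at 1/10× to 100× MIC for 3 h, then washed twice and regrown in drug-free RPMI. Quantitative subcultures hourly to 8 h, then 14 and 24 h. PAFE = delay in reaching +1 log10 CFU/ml versus drug-free controls.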"}, "Candida albicans [10]": {"test_system": "Candida albicans", "experiment": "Antifungal activity against Candida albicans FA/6862 assessed as postantifungal effect at 2 times MIC by CLSI M27-A2 method", "type": "functional", "method_in_brief": "as §1"}, "Candida albicans [11]": {"test_system": "Candida albicans", "experiment": "Antifungal activity against Candida albicans FA/6862 assessed as postantifungal effect at =< 1 time MIC by CLSI M27-A2 method", "type": "functional, organism-based", "method_in_brief": "as §1"}, "Candida albicans [12]": {"test_system": "Candida albicans", "experiment": "Antifungal activity against Candida albicans FA/6862 infected in mouse assessed as fungal load per gram of kidney at 1.6 to 28 mg/kg, sc measured after 29 hrs postinfection", "conditions": "dose mg/kg 1.6-28; route subcutaneous"}, "[13]": {"experiment": "Ratio of AUC to MIC in mouse infected with Candida albicans FA/6862 at 2.03 mg/kg, sc QID", "type": "functional", "conditions": "route subcutaneous"}, "[14]": {"experiment": "Ratio of AUC to MIC in mouse infected with Candida albicans FA/6862 at 3.37 mg/kg, sc QID", "conditions": "route subcutaneous"}, "Candida albicans [15]": {"test_system": "Candida albicans", "experiment": "Antifungal activity against Candida albicans FA/6862 by CLSI M27-A2 method", "type": "functional", "method_in_brief": "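Broth microdilution per CLSI M27-A2. Run in duplicate on three separate occasions; modal MIC used.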"}, "[16]": {"experiment": "Ratio of AUC to MIC in mouse infected with Candida albicans FA/6862 at 1.63 mg/kg, sc BID", "type": "functional", "conditions": "route subcutaneous"}, "[17]": {"experiment": "Ratio of AUC to MIC in mouse infected with Candida albicans FA/6862 at 1.34 mg/kg, sc QID", "type": "functional", "conditions": "route subcutaneous"}, "[18]": {"experiment": "Ratio of AUC to MIC in mouse infected with Candida albicans FA/6862 at 0.82 mg/kg, sc QID", "type": "functional", "conditions": "route subcutaneous"}}, "note": "Activity calls are given as the source filed them. No cut-off for these calls is given here."}
{"smiles": "C[C@@H](c1nc(-c2ccc(C#N)cc2)cs1)[C@](O)(Cn1cncn1)c1cc(F)ccc1F", "note": "[ISAVUCONAZOLE]", "values": [{"measurement": "RatioAUC/MIC", "setting": "[1]", "result": 1584.5}, {"measurement": "RatioAUC/MIC", "setting": "[2]", "result": 387.75}, {"measurement": "RatioAUC/MIC", "setting": "[3]", "result": 630}, {"measurement": "RatioAUC/MIC", "setting": "[4]", "result": 960.25}, {"measurement": "RatioAUC/MIC", "setting": "[5]", "result": 633.75}, {"measurement": "RatioAUC/MIC", "setting": "[6]", "result": 969.5}, {"measurement": "RatioAUC/MIC", "setting": "[7]", "result": 1599.75}, {"measurement": "half-life", "setting": "[8]", "result": 3.41, "unit": "h"}, {"measurement": "Time", "setting": "Candida albicans [9]", "result": 5, "unit": "h"}, {"measurement": "Time", "setting": "Candida albicans [10]", "result": 2, "unit": "h"}, {"measurement": "Activity", "setting": "Candida albicans [11]", "result": "inactive"}, {"measurement": "log10cfu", "setting": "Candida albicans [12]", "result": 5.5}, {"measurement": "RatioAUC/MIC", "setting": "[13]", "result": 930.5}, {"measurement": "RatioAUC/MIC", "setting": "[14]", "result": 1544.75}, {"measurement": "MIC", "setting": "Candida albicans [15]", "result": 4, "unit": "ng/mL"}, {"measurement": "RatioAUC/MIC", "setting": "[16]", "result": 384.25}, {"measurement": "RatioAUC/MIC", "setting": "[17]", "result": 614.25}, {"measurement": "RatioAUC/MIC", "setting": "[18]", "result": 372.25}]}
